In ChEMBL document CHEMBL5376013, “Design, synthesis and biological evaluation of novel morpholinopyrimidine-5-carbonitrile derivatives as dual PI3K/mTOR inhibitors” (RSC Med Chem, 2024):

Experiments:
Assay type in all cases: functional
Details in all cases: read-out: GI
NCI/ADR-RES = test: Antitumor activity against human NCI-ADR-RES cells assessed as growth inhibition at 10 uM relative to control
Summary of the method: (§1)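 After drug addition, plates were incubated 48 h at 37 °C under 5% CO2. Adherent cells were fixed with cold TCA (10% final, 60 min, 4 °C) and suspension cells with 16% final TCA. Staining used 0.4% SRB in 1% acetic acid, solubilized in 10 mM trizma, read at A515. Percent growth was calculated from time-zero, control and treated absorbances.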

HL-60 = test: Antitumor activity against human HL-60 cells assessed as growth inhibition at 10 uM relative to control; summary of the method: as §1
ACHN = test: Antitumor activity against human ACHN cells assessed as growth inhibition at 10 uM relative to control; summary of the method: as §1
MOLT-4 = test: Antitumor activity against human MOLT-4 cells assessed as growth inhibition at 10 uM relative to control; summary of the method: as §1
SK-OV-3 = test: Antitumor activity against human SK-OV-3 cells assessed as growth inhibition at 10 uM relative to control
Summary of the method: (§2)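 Drug exposure 48 h at 37 °C, 5% CO2. Adherent cells fixed with cold TCA (10% final), suspension cells with TCA (16% final). Stained with 0.4% SRB in 1% acetic acid, dissolved in 10 mM Tris, A515. Growth relative to time-zero and untreated control.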

NCI-H226 = test: Antitumor activity against human NCI-H226 cells assessed as growth inhibition at 10 uM relative to control; summary of the method: as §1
NCI-H522 = test: Antitumor activity against human NCI-H522 cells assessed as growth inhibition at 10 uM relative to control; summary of the method: as §1
MDA-MB-435 = test: Antitumor activity against human MDA-MB-435 cells assessed as growth inhibition at 10 uM relative to control; summary of the method: as §1
A498 = test: Antitumor activity against human A498 cells assessed as growth inhibition at 10 uM relative to control; summary of the method: as §1
A549 = test: Antitumor activity against human A549 cells assessed as growth inhibition at 10 uM relative to control; summary of the method: as §1
RXF 393 = test: Antitumor activity against human RXF 393 cells assessed as growth inhibition at 10 uM relative to control; summary of the method: as §1
SR = test: Antitumor activity against human SR cells assessed as growth inhibition at 10 uM relative to control; summary of the method: as §2
CCRF-CEM = test: Antitumor activity against human CCRF-CEM cells assessed as growth inhibition at 10 uM relative to control; summary of the method: as §1
K562 = test: Antitumor activity against human K562 cells assessed as growth inhibition at 10 uM relative to control; summary of the method: as §1
U-251 = test: Antitumor activity against human U-251 cells assessed as growth inhibition at 10 uM relative to control; summary of the method: as §2
LOX IMVI = test: Antitumor activity against human LOX IMVI cells assessed as growth inhibition at 10 uM relative to control; summary of the method: as §1
IGROV-1 = test: Antitumor activity against human IGROV-1 cells assessed as growth inhibition at 10 uM relative to control; summary of the method: as §1
SN12C = test: Antitumor activity against human SN12C cells assessed as growth inhibition at 10 uM relative to control; summary of the method: as §2
MCF7 = test: Antitumor activity against human MCF7 cells assessed as growth inhibition at 10 uM relative to control; summary of the method: as §1
UACC-62 = test: Antitumor activity against human UACC-62 cells assessed as growth inhibition at 10 uM relative to control; summary of the method: as §2
BT-549 = test: Antitumor activity against human BT-549 cells assessed as growth inhibition at 10 uM relative to control; summary of the method: as §1
TK-10 = test: Antitumor activity against human TK-10 cells assessed as growth inhibition at 10 uM relative to control; summary of the method: as §2
MDA-MB-231 = test: Antitumor activity against human MDA-MB-231 cells assessed as growth inhibition at 10 uM relative to control; summary of the method: as §1
DU-145 = test: Antitumor activity against human DU-145 cells assessed as growth inhibition at 10 uM relative to control; summary of the method: as §1
EKVX = test: Antitumor activity against human EKVX cells assessed as growth inhibition at 10 uM relative to control; summary of the method: as §1
CAKI-1 = test: Antitumor activity against human CAKI-1 cells assessed as growth inhibition at 10 uM relative to control; summary of the method: as §1
SK-MEL-28 = test: Antitumor activity against human SK-MEL-28 cells assessed as growth inhibition at 10 uM relative to control; summary of the method: as §2
OVCAR-8 = test: Antitumor activity against human OVCAR-8 cells assessed as growth inhibition at 10 uM relative to control; summary of the method: as §1
SNB-19 = test: Antitumor activity against human SNB-19 cells assessed as growth inhibition at 10 uM relative to control; summary of the method: as §2
HCT-15 = test: Antitumor activity against human HCT-15 cells assessed as growth inhibition at 10 uM relative to control; summary of the method: as §1
SK-MEL-5 = test: Antitumor activity against human SK-MEL-5 cells assessed as growth inhibition at 10 uM relative to control; summary of the method: as §2
COLO 205 = test: Antitumor activity against human COLO 205 cells assessed as growth inhibition at 10 uM relative to control; summary of the method: as §1
SK-MEL-2 = test: Antitumor activity against human SK-MEL-2 cells assessed as growth inhibition at 10 uM relative to control; summary of the method: as §1
NCI-H460 = test: Antitumor activity against human NCI-H460 cells assessed as growth inhibition at 10 uM relative to control; summary of the method: as §1
NCI-H23 = test: Antitumor activity against human NCI-H23 cells assessed as growth inhibition at 10 uM relative to control; summary of the method: as §1
NCI-H322M = test: Antitumor activity against human NCI-H322M cells assessed as growth inhibition at 10 uM relative to control; summary of the method: as §1
Hs-578T = test: Antitumor activity against human Hs-578T cells assessed as growth inhibition at 10 uM relative to control; summary of the method: as §1
HCC 2998 = test: Antitumor activity against human HCC 2998 cells assessed as growth inhibition at 10 uM relative to control; summary of the method: as §1
HT-29 = test: Antitumor activity against human HT-29 cells assessed as growth inhibition at 10 uM relative to control; summary of the method: as §1
T47D = test: Antitumor activity against human T47D cells assessed as growth inhibition at 10 uM relative to control; summary of the method: as §2
SF-268 = test: Antitumor activity against human SF-268 cells assessed as growth inhibition at 10 uM relative to control; summary of the method: as §1
786-0 = test: Antitumor activity against human 786-0 cells assessed as growth inhibition at 10 uM relative to control; summary of the method: as §1
OVCAR-5 = test: Antitumor activity against human OVCAR-5 cells assessed as growth inhibition at 10 uM relative to control; summary of the method: as §1
PC-3 = test: Antitumor activity against human PC-3 cells assessed as growth inhibition at 10 uM relative to control; summary of the method: as §1
SF-539 = test: Antitumor activity against human SF-539 cells assessed as growth inhibition at 10 uM relative to control; summary of the method: as §1
UO-31 = test: Antitumor activity against human UO-31 cells assessed as growth inhibition at 10 uM relative to control; summary of the method: as §2

## N#Cc1c(-c2ccc(Cl)cc2)nc(N/N=C/c2cccc(F)c2)nc1N1CCOCC1
NCI/ADR-RES
  inhibition of growth at 10 µM: < 1%
HL-60
  inhibition of growth at 10 µM: < 1%
ACHN
  inhibition of growth at 10 µM: 10.2%
MOLT-4
  inhibition of growth at 10 µM: 25.9%
SK-OV-3
  inhibition of growth at 10 µM: < 1%
NCI-H226
  inhibition of growth at 10 µM: < 1%
NCI-H522
  inhibition of growth at 10 µM: 11.6%
MDA-MB-435
  inhibition of growth at 10 µM: < 1%
A498
  inhibition of growth at 10 µM: 17%
A549
  inhibition of growth at 10 µM: < 1%
RXF 393
  inhibition of growth at 10 µM: < 1%
SR
  inhibition of growth at 10 µM: < 1%
CCRF-CEM
  inhibition of growth at 10 µM: 19.6%
K562
  inhibition of growth at 10 µM: 15%
U-251
  inhibition of growth at 10 µM: 21.1%
LOX IMVI
  inhibition of growth at 10 µM: 11.8%
IGROV-1
  inhibition of growth at 10 µM: 17.4%
SN12C
  inhibition of growth at 10 µM: < 1%
MCF7
  inhibition of growth at 10 µM: < 12.4%
UACC-62
  inhibition of growth at 10 µM: < 1%
BT-549
  inhibition of growth at 10 µM: < 1%
TK-10
  inhibition of growth at 10 µM: < 1%
MDA-MB-231
  inhibition of growth at 10 µM: < 1%
DU-145
  inhibition of growth at 10 µM: < 1%
EKVX
  inhibition of growth at 10 µM: 26.2%
CAKI-1
  inhibition of growth at 10 µM: 13.7%
SK-MEL-28
  inhibition of growth at 10 µM: < 1%
OVCAR-8
  inhibition of growth at 10 µM: < 1%
SNB-19
  inhibition of growth at 10 µM: < 1%
HCT-15
  inhibition of growth at 10 µM: 21.3%
SK-MEL-5
  inhibition of growth at 10 µM: < 1%
COLO 205
  inhibition of growth at 10 µM: 27.2%
SK-MEL-2
  inhibition of growth at 10 µM: < 1%
NCI-H460
  inhibition of growth at 10 µM: < 1%
NCI-H23
  inhibition of growth at 10 µM: < 1%
NCI-H322M
  inhibition of growth at 10 µM: < 1%
Hs-578T
  inhibition of growth at 10 µM: < 1%
HCC 2998
  inhibition of growth at 10 µM: < 1%
HT-29
  inhibition of growth at 10 µM: 30%
T47D
  inhibition of growth at 10 µM: 11.2%
SF-268
  inhibition of growth at 10 µM: < 1%
786-0
  inhibition of growth at 10 µM: < 1%
OVCAR-5
  inhibition of growth at 10 µM: < 1%
PC-3
  inhibition of growth at 10 µM: 14.9%
SF-539
  inhibition of growth at 10 µM: < 1%
UO-31
  inhibition of growth at 10 µM: 37.5%
